Measured values reported in ChEMBL document CHEMBL1629654, “Breakthrough Aspergillus fumigatus and Candida albicans double infection during caspofungin treatment: laboratory characteristics and implication for susceptibility testing” (2009).
Values after ≈ are worked out from the molar mass of the structure shown. Active and inactive are the calls of the source. No cut-off for these calls is given here. *1 amine or outer side, *2 acyl side, *3 side chain or, on linkers, in order; H or OH if unused. Where a SMILES comes first, the peptide text is derived from it. Bridges are numbered along the chain shown (N, C = ends). [ ]: non-standard residue; d: D form. The star is where a group is joined. pTerphenylCO(4''-OnC5H11) = CCCCCOc1ccc(-c2ccc(-c3ccc(C(=O)*)cc3)cc2)cc1; Orn(4R-OH,5R-OH) = O=C([C@H](C[C@@H](O)[C@@H](O)N[*:3])N[*:1])[*:2]; hTyr(3S-OH,4S-OH) = N[C@H](C(=O)O)[C@H](O)[C@@H](O)c1ccc(O)cc1; Pro(3S-OH,4S-Me) = C[C@H]1CN[C@H](C(=O)O)[C@H]1O; Hyp = O=C(O)[C@@H]1C[C@@H](O)CN1

Assays:
Candida albicans [1] = assay: Antimicrobial activity against Candida albicans isolate S at 5 ug/ml grown on RPMI 1640 medium after 48 hrs by disk diffusion method; assay type: functional
How it was run: (§1)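 Disk diffusion on 90-mm RPMI 1640 with 2% glucose agar or on Mueller-Hinton agar. Plates were swabbed in three directions with a yeast suspension of 1–5 × 10^6 cells/ml. Paper disks (6 mm) held 1, 5 or 25 µg drug. Zone diameters were read at 24 and 48 h; values are means of two experiments.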

Candida albicans [2] = assay: Antimicrobial activity against Candida albicans isolate S at 25 ug/ml grown on RPMI 1640 medium after 48 hrs by disk diffusion method; assay type: functional; how it was run: as §1
Candida albicans [3] = assay: Antimicrobial activity against Candida albicans isolate S at 1 ug/ml grown on Muller-Hinton agar medium after 48 hrs by disk diffusion method; assay type: functional; how it was run: as §1
Candida albicans [4] = assay: Antimicrobial activity against Candida albicans isolate S at 5 ug/ml grown on Muller-Hinton agar medium after 48 hrs by disk diffusion method; assay type: functional; how it was run: as §1
Candida albicans [5] = assay: Antimicrobial activity against Candida albicans isolate S at 25 ug/ml grown on Muller-Hinton agar medium after 48 hrs by disk diffusion method; assay type: functional; how it was run: as §1
Candida albicans [6] = assay: Antimicrobial activity against Candida albicans isolate R after 24 hrs by microdilution method; assay type: functional
How it was run: (§2)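 Broth microdilution in microtiter plates, read spectrophotometrically at 490 nm. MIC taken as the lowest drug dilution giving 50% growth inhibition. C. krusei […] run as control in each run. Read at 24 h and 48 h; trailing growth noted at 48 h.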

Candida albicans [7] = assay: Antimicrobial activity against Candida albicans isolate C after 24 hrs by microdilution method; assay type: functional; how it was run: as §2
Candida albicans [8] = assay: Antimicrobial activity against Candida albicans isolate S at 1 ug/ml grown on RPMI 1640 medium after 48 hrs by disk diffusion method; assay type: functional; how it was run: as §1
Candida albicans [9] = assay: Antimicrobial activity against Candida albicans isolate R after 48 hrs by Etest; assay type: functional
How it was run: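 Etest on RPMI 1640 agar with 2% glucose, performed according to the manufacturer's recommendations.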

Candida albicans [10] = assay: Antimicrobial activity against Candida albicans isolate R at 0.5 ug/ml after 48 hrs by agar dilution method; assay type: functional, organism-based
How it was run: (§3)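 Sabouraud agar wells contained caspofungin 0, 0.5, 1 or 2 µg/ml, or anidulafungin 0, 0.003, 0.125 or 0.5 µg/ml. Isolates were subcultured 2 days on CHROMagar. Suspensions of 1–5 × 10^6 CFU/ml in sterile water were diluted 1,500-fold, and 5 µl (about 3–15 cells) was spread per well. Growth was scored.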

Candida albicans [11] = assay: Antimicrobial activity against Candida albicans isolate R after 48 hrs by EUCAST microdilution method; assay type: functional
How it was run: (§4)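 EUCAST broth microdilution, plates read spectrophotometrically at 490 nm. MIC is the lowest dilution giving 50% growth inhibition. C. krusei […] control included in each run.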

Candida albicans [12] = assay: Antimicrobial activity against Candida albicans isolate R after 48 hrs by microdilution method; assay type: functional; how it was run: as §2
Candida albicans [13] = assay: Antimicrobial activity against Candida albicans isolate R at 0.003 ug/ml after 48 hrs by agar dilution method; assay type: functional, organism-based; how it was run: as §3
Candida albicans [14] = assay: Antimicrobial activity against Candida albicans isolate C after 48 hrs by EUCAST microdilution method; assay type: functional; how it was run: as §4
Candida albicans [15] = assay: Antimicrobial activity against Candida albicans isolate C after 48 hrs by microdilution method; assay type: functional; how it was run: as §2
Candida albicans [16] = assay: Antimicrobial activity against Candida albicans isolate C after 48 hrs by Etest; assay type: functional
How it was run: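 Etest on RPMI 1640 agar with 2% glucose, run per the manufacturer's instructions. Index and control clinical blood isolates were tested in parallel.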

Candida albicans [17] = assay: Antimicrobial activity against Candida albicans isolate C at 0.5 ug/ml after 48 hrs by agar dilution method; assay type: functional, organism-based; how it was run: as §3
Candida albicans [18] = assay: Antimicrobial activity against Candida albicans isolate C at 0.003 ug/ml after 48 hrs by agar dilution method; assay type: functional, organism-based; how it was run: as §3
Candida albicans [19] = assay: Antimicrobial activity against Candida albicans isolate R infected in NMRI mouse assessed as decrease in kidney bacterial burden at 12 mg/kg, ip measured on day 4; assay type: functional, organism-based; set-up: dose 12 mg/kg
How it was run: (§5)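 NMRI mice (26–30 g), seven per group, were inoculated iv on day 0 with C. albicans (1 × 10^5 CFU). They received ip treatment on days 1–3 with anidulafungin 12 mg/kg or fluconazole 50 mg/kg; controls received saline. On day 4, kidneys were homogenised in saline and CFU counted by spot plating of 10-fold dilutions. Results are log10 CFU/ml; detection limit 50 CFU/ml; Mann-Whitney test.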

Candida albicans [20] = assay: Antimicrobial activity against Candida albicans isolate S infected in NMRI mouse assessed as decrease in kidney bacterial burden at 12 mg/kg, ip measured on day 4; assay type: functional, organism-based; set-up: dose 12 mg/kg
Candida albicans [21] = assay: Antimicrobial activity against Candida albicans isolate R at 1 ug/ml grown on RPMI 1640 medium after 24 hrs by disk diffusion method; assay type: functional; how it was run: as §1
Candida albicans [22] = assay: Antimicrobial activity against Candida albicans isolate R at 5 ug/ml grown on RPMI 1640 medium after 24 hrs by disk diffusion method; assay type: functional; how it was run: as §1
Candida albicans [23] = assay: Antimicrobial activity against Candida albicans isolate R at 25 ug/ml grown on RPMI 1640 medium after 24 hrs by disk diffusion method; assay type: functional; how it was run: as §1
Candida albicans [24] = assay: Antimicrobial activity against Candida albicans isolate R at 1 ug/ml grown on Muller-Hinton agar medium after 24 hrs by disk diffusion method; assay type: functional; how it was run: as §1
Candida albicans [25] = assay: Antimicrobial activity against Candida albicans isolate R at 5 ug/ml grown on Muller-Hinton agar medium after 24 hrs by disk diffusion method; assay type: functional; how it was run: as §1
Candida albicans [26] = assay: Antimicrobial activity against Candida albicans isolate R at 25 ug/ml grown on Muller-Hinton agar medium after 24 hrs by disk diffusion method; assay type: functional; how it was run: as §1
Candida albicans [27] = assay: Antimicrobial activity against Candida albicans isolate R at 1 ug/ml grown on RPMI 1640 medium after 48 hrs by disk diffusion method; assay type: functional; how it was run: as §1
Candida albicans [28] = assay: Antimicrobial activity against Candida albicans isolate R at 5 ug/ml grown on RPMI 1640 medium after 48 hrs by disk diffusion method; assay type: functional; how it was run: as §1
Candida albicans [29] = assay: Antimicrobial activity against Candida albicans isolate R at 25 ug/ml grown on RPMI 1640 medium after 48 hrs by disk diffusion method; assay type: functional; how it was run: as §1
Candida albicans [30] = assay: Antimicrobial activity against Candida albicans isolate R at 1 ug/ml grown on Muller-Hinton agar medium after 48 hrs by disk diffusion method; assay type: functional; how it was run: as §1
Candida albicans [31] = assay: Antimicrobial activity against Candida albicans isolate R at 5 ug/ml grown on Muller-Hinton agar medium after 48 hrs by disk diffusion method; assay type: functional; how it was run: as §1
Candida albicans [32] = assay: Antimicrobial activity against Candida albicans isolate R at 25 ug/ml grown on Muller-Hinton agar medium after 48 hrs by disk diffusion method; assay type: functional; how it was run: as §1
Candida albicans [33] = assay: Antimicrobial activity against Candida albicans isolate S at 1 ug/ml grown on RPMI 1640 medium after 24 hrs by disk diffusion method; assay type: functional; how it was run: as §1
Candida albicans [34] = assay: Antimicrobial activity against Candida albicans isolate S at 5 ug/ml grown on RPMI 1640 medium after 24 hrs by disk diffusion method; assay type: functional; how it was run: as §1
Candida albicans [35] = assay: Antimicrobial activity against Candida albicans isolate S at 25 ug/ml grown on RPMI 1640 medium after 24 hrs by disk diffusion method; assay type: functional; how it was run: as §1
Candida albicans [36] = assay: Antimicrobial activity against Candida albicans isolate S at 1 ug/ml grown on Muller-Hinton agar medium after 24 hrs by disk diffusion method; assay type: functional; how it was run: as §1
Candida albicans [37] = assay: Antimicrobial activity against Candida albicans isolate S at 5 ug/ml grown on Muller-Hinton agar medium after 24 hrs by disk diffusion method; assay type: functional; how it was run: as §1
Candida albicans [38] = assay: Antimicrobial activity against Candida albicans isolate S at 25 ug/ml grown on Muller-Hinton agar medium after 24 hrs by disk diffusion method; assay type: functional; how it was run: as §1
Candida albicans [39] = assay: Antimicrobial activity against Candida albicans isolate R infected in NMRI mouse assessed as decrease in kidney bacterial burden at 50 mg/kg, ip measured on day 4; assay type: functional, organism-based; set-up: dose 50 mg/kg; how it was run: as §5
Candida albicans [40] = assay: Antimicrobial activity against Candida albicans isolate S infected in NMRI mouse assessed as decrease in kidney bacterial burden at 50 mg/kg, ip measured on day 4; assay type: functional, organism-based; set-up: dose 50 mg/kg

CCCCCOc1ccc(-c2ccc(-c3ccc(C(=O)N[C@H]4C[C@@H](O)[C@@H](O)NC(=O)[C@@H]5[C@@H](O)[C@@H](C)CN5C(=O)[C@H]([C@@H](C)O)NC(=O)[C@H]([C@H](O)[C@@H](O)c5ccc(O)cc5)NC(=O)[C@@H]5C[C@@H](O)CN5C(=O)[C@H]([C@@H](C)O)NC4=O)cc3)cc2)cc1 [ANIDULAFUNGIN] ({pTerphenylCO(4''-OnC5H11)}-[Orn(4R-OH,5R-OH)]T[Hyp][hTyr(3S-OH,4S-OH)]T[Pro(3S-OH,4S-Me)]; lactam 1-C)
inhibition zone (IZ) (Candida albicans [1]): 15.7 mm
inhibition zone (IZ) (Candida albicans [2]): 13.8 mm
inhibition zone (IZ) (Candida albicans [3]): 13.9 mm
inhibition zone (IZ) (Candida albicans [4]): 14.6 mm
inhibition zone (IZ) (Candida albicans [5]): 13.1 mm
MIC (Candida albicans [6]): 0.5 µg/mL (≈ 0.438 µM)
MIC (Candida albicans [7]): 0.015 µg/mL (≈ 0.0132 µM)
inhibition zone (IZ) (Candida albicans [8]): 13.2 mm
MIC (Candida albicans [9]): 0.5 µg/mL (≈ 0.438 µM)
growth inhibition (GI) (Candida albicans [10]): inactive
MIC (Candida albicans [11]): 0.06 µg/mL (≈ 0.0526 µM)
MIC (Candida albicans [12]): 0.25 µg/mL (≈ 0.219 µM)
growth inhibition (GI) (Candida albicans [13]): inactive
MIC (Candida albicans [14]): ≤ 0.03 µg/mL
MIC (Candida albicans [15]): ≤ 0.015 µg/mL
MIC (Candida albicans [16]): ≤ 0.002 µg/mL
growth inhibition (GI) (Candida albicans [17]): Active
growth inhibition (GI) (Candida albicans [18]): inactive
Activity (Candida albicans [19]): inactive
Activity (Candida albicans [20]): Active
inhibition zone (IZ) (Candida albicans [21]): 8.5 mm
inhibition zone (IZ) (Candida albicans [22]): 9.5 mm
inhibition zone (IZ) (Candida albicans [23]): 7.7 mm
inhibition zone (IZ) (Candida albicans [24]): 6.7 mm
inhibition zone (IZ) (Candida albicans [25]): 9.4 mm
inhibition zone (IZ) (Candida albicans [26]): 6.8 mm
inhibition zone (IZ) (Candida albicans [27]): 7.8 mm
inhibition zone (IZ) (Candida albicans [28]): 8.8 mm
inhibition zone (IZ) (Candida albicans [29]): 7.1 mm
inhibition zone (IZ) (Candida albicans [30]): 6.8 mm
inhibition zone (IZ) (Candida albicans [31]): 9.9 mm
inhibition zone (IZ) (Candida albicans [32]): 7 mm
inhibition zone (IZ) (Candida albicans [33]): 13.7 mm
inhibition zone (IZ) (Candida albicans [34]): 15.9 mm
inhibition zone (IZ) (Candida albicans [35]): 14.9 mm
inhibition zone (IZ) (Candida albicans [36]): 13.2 mm
inhibition zone (IZ) (Candida albicans [37]): 14.2 mm
inhibition zone (IZ) (Candida albicans [38]): 12.8 mm

OC(Cn1cncn1)(Cn1cncn1)c1ccc(F)cc1F [FLUCONAZOLE]
MIC (Candida albicans [6]): ≤ 0.125 µg/mL
MIC (Candida albicans [7]): 0.25 µg/mL (≈ 0.816 µM)
MIC (Candida albicans [11]): ≤ 0.125 µg/mL
MIC (Candida albicans [12]): ≤ 0.125 µg/mL
MIC (Candida albicans [14]): 0.125 µg/mL (≈ 0.408 µM)
MIC (Candida albicans [15]): ≤ 0.25 µg/mL
Activity (Candida albicans [39]): Active
Activity (Candida albicans [40]): Active
